ChEMBL document CHEMBL1129452, “Phenethylthiazolylthiourea (PETT) compounds as a new class of HIV-1 reverse transcriptase inhibitors. 2. Synthesis and further structure-activity relationship studies of PETT analogs” (J Med Chem, 1996)

How the values were obtained:
[1] = biological target: T1, Human immunodeficiency virus type 1 reverse transcriptase (Human immunodeficiency virus 1, UniProt Q72547); assay: Tested for the inhibition of wild type HIV-1 (IIIB) RT
MT4 [2] = assay: Inhibition of HIV-1(IIIB) variants (Ile100/Cys 181) in HIV-1 MT-4 cells; type: functional; conditions: Homo sapiens, read-out: ED50 (the source's name)
How it was run: (§1)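 MT-4 cells (human T cell line) in RPMI 1640 with 10% fetal calf serum, penicillin and streptomycin, seeded at 2 × 10⁴ cells/well. Infected with 10-20 TCID₅₀ of mutant HIV-1 IIIB per well, with the compound added at different concentrations. Incubated at 37 °C in CO₂. Cell viability read by XTT dye at day 5 or 6. Activity taken as the reduction in viral cytopathic effect, given as ED₅₀. Mutants were raised by passage in stepwise increasing concentrations of non-nucleoside RT inhibitors.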

MT4 [3] = assay: Inhibition of mutant type (Cys181) HIV-1 (IIIB) replication in MT-4 cells; type: functional; conditions: Homo sapiens, read-out: ED50 (the source's name); how it was run: as §1
MT4 [4] = assay: Inhibition of HIV-1(IIIB) variants (Ile100/Asn103) in HIV-1 MT-4 cells; type: functional; conditions: Homo sapiens, read-out: ED50 (the source's name); how it was run: as §1
MT4 [5] = assay: Tested for the inhibition of wild type HIV-1 (IIIB) replication in MT-4 cells; type: functional; conditions: Homo sapiens, read-out: ED50 (the source's name)
How it was run: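 MT-4 human T cells in RPMI 1640 with 10% fetal calf serum, penicillin and streptomycin, seeded at 2 × 10⁴ cells/well and infected with 10-20 TCID₅₀ HIV-1 IIIB per well. Compounds were added over a concentration range and cultures kept at 37 °C in CO₂. Viability was read by XTT at day 5 or 6, and activity was taken as reduction of viral cytopathic effect.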

[6] = biological target: T1, Human immunodeficiency virus type 1 reverse transcriptase; assay: Tested for the inhibition of mutant type (Cys181) HIV-1 (IIIB) RT
[7] = biological target: T1, Human immunodeficiency virus type 1 reverse transcriptase; assay: Tested for the inhibition of mutant type (Ile100) HIV-1 (IIIB) RT
MT4 [8] = assay: Inhibition of mutant type (Ile100) HIV-1 (IIIB) replication in MT-4 cells; type: functional; conditions: Homo sapiens, read-out: ED50 (the source's name); how it was run: as §1
MT4 [9] = assay: Inhibition of HIV-1(IIIB) variants (Ile100/Cys181 in HIV-1 MT-4 cells; type: functional; conditions: Homo sapiens, read-out: ED50 (the source's name); how it was run: as §1

Structure (SMILES)	IC50 [1]	EC50 (MT4 [2])	EC50 (MT4 [3])	EC50 (MT4 [4])	EC50 (MT4 [5])	IC50 [6]	IC50 [7]	EC50 (MT4 [8])	EC50 (MT4 [9])
N#Cc1ccc(F)c(CC/N=C(\S)Nc2ccc(Cl)cn2)c1F	9 nM	> 10000 nM	50 nM	> 10000 nM	6 nM	90 nM	400 nM	800 nM	
COc1ccc(F)c(F)c1CCNC(=S)Nc1ccc(Br)cn1	3 nM		40 nM	> 10000 nM	7 nM	4 nM	50 nM	600 nM	> 10000 nM
